From ChEMBL document CHEMBL1155120, “Synthesis of 4-oxo-4,7-dihydrofuro[2,3-b]pyridine-5-carboxamides with broad-spectrum human herpesvirus polymerase inhibition” (Bioorg Med Chem Lett, 2008) come the findings set out here.

SMILES strings stand for the structures. Converted amounts (≈) assume the structure as drawn.

The nature of data set [1]: Inhibition of HCMV DNA polymerase by scintillation proximity assay. Set-up: species or system Human betaherpesvirus 5. The gist of the method: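 Scintillation proximity assay with purified HCMV DNA polymerase, measuring incorporation of ³H-labelled nucleotide into template-primer. IC50 values are means of at least two experiments, with standard deviation where given.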
On the technique in general: In a scintillation proximity assay essentially only radioactivity close to the scintillant gives light.

The test system of a further data set is Human betaherpesvirus 5. Description: Antiviral activity against HCMV Davis by plaque reduction assay. In kind it is functional, organism-based. The settings on record: Human betaherpesvirus 5, Davis. The gist of the method: (§1)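 Plaque reduction assays used HCMV Davis strain and HSV-1 KOS strain. IC50 values are means of at least two experiments, with standard deviation where given.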
A general note: In a plaque reduction assay, fewer plaques than in the control indicate reduced infectivity or spread.

Data set [2] deals with T1, DNA polymerase catalytic subunit (Human herpesvirus 1 (strain KOS) (HHV-1) (Human herpes simplex virus1), UniProt P04292).
T1 sequence (P04292 whole entry): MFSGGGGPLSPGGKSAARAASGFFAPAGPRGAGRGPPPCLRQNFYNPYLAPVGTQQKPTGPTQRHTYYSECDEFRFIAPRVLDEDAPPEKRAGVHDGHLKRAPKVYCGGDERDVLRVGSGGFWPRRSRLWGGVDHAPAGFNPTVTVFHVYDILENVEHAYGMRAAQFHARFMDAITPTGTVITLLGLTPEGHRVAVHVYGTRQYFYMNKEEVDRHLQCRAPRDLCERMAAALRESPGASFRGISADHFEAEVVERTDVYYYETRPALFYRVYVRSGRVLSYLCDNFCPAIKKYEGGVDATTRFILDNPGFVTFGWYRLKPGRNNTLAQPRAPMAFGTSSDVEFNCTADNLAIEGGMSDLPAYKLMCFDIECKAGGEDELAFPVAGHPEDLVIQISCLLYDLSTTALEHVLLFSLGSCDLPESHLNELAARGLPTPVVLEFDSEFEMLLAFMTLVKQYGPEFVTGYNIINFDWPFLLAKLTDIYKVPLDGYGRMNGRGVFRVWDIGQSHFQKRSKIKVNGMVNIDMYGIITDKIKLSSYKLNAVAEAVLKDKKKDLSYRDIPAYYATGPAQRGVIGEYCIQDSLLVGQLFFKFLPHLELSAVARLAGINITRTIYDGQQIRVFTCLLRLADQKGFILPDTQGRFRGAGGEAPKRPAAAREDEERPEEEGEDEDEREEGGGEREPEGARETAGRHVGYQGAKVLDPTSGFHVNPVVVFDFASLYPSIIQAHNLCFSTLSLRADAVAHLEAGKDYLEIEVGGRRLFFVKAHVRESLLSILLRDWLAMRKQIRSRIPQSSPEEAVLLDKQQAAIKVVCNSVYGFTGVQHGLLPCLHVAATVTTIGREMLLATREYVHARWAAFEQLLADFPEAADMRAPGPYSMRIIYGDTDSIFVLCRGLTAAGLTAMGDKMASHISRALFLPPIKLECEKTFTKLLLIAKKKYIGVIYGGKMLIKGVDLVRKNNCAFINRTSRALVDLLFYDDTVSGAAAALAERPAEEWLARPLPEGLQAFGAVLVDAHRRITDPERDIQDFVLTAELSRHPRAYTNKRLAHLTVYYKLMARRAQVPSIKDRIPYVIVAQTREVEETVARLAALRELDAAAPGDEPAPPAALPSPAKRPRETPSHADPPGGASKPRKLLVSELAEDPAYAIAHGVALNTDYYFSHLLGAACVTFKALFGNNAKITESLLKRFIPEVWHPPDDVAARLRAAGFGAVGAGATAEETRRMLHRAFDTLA
Description: Inhibition of HSV1 DNA polymerase by scintillation proximity assay. Set-up: species or system Human alphaherpesvirus 1.

A short description of data set [3]: Inhibition of VZV DNA polymerase by scintillation proximity assay. Also noted: species or system Human alphaherpesvirus 3.
The next data set deals with Human alphaherpesvirus 1. The data set is described as follows: Antiviral activity against HSV1 KOS by plaque reduction assay. The settings on record: Human alphaherpesvirus 1, KOS. In kind it is functional, organism-based. The gist of the method:
as §1

For a further data set, the system named is Human alphaherpesvirus 3. The data set is described as follows: Antiviral activity against VZV Webster by plaque reduction assay. It is filed as functional, organism-based. The settings on record: Human alphaherpesvirus 3, Webster.
Data set [4] can be described thus: Inhibition of human polymerase alpha by scintillation proximity assay.
Data set [5] can be described thus: Inhibition of human polymerase gamma by scintillation proximity assay.
Data set [6] is described as follows: Cytotoxicity against HFF cells after 3 days by neutral red dye uptake assay. It is filed as cell-based. The settings on record: human. The gist of the method:
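Uninfected, replicating HFF cells were seeded as subconfluent monolayers and exposed to compound for 3 days.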

Data set [7] is described as follows: Inhibition of human polymerase delta by scintillation proximity assay.
Data set [8] can be described thus: Oral bioavailability in rat. The settings on record: in vivo. In kind it is ADME, organism-based. The gist of the method:
(§2)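 Dosing was intravenous at 5 mg/kg and oral at 15 mg/kg. The vehicle was 80/20 PEG400/0.01 M methanesulfonic acid.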

The test system of another data set is Human gammaherpesvirus 4. The data set is described as follows: Antiviral activity against EBV lytic replication in GG68 cells after 72 hrs by Southern blot analysis. In kind it is functional, organism-based. The settings on record: human gammaherpesvirus 4, GG68, 72 h.
A short description of data set [9]: Oral bioavailability in dog. The settings on record: in vivo. It is filed as ADME, organism-based, Canis lupus familiaris. The gist of the method: as §2
A short description of data set [10]: Aqueous solubility of the compound. It is filed as physicochemical.

Turning to `CN(Cc1cc2c(=O)c(C(=O)NCc3ccc(Cl)cc3)cn(CCc3ccccc3)c2o1)C[C@@H](O)c1ccco1`, half-maximal inhibition in data set [1] (IC50) was put at 690 nM.

For the molecule `CN(Cc1cc2c(=O)c(C(=O)NCc3ccc(Cl)cc3)cn(C)c2o1)C[C@@H](O)c1ncccn1`, the values for the IC50 (in data set [1]; with Human betaherpesvirus 5) were 170 nM and 360 nM, respectively.

As for `CCN(CC)CCn1cc(C(=O)NCc2ccc(Cl)cc2)c(=O)c2cc(CN(C)C[C@@H](O)c3ccco3)oc21`, in data set [1], it took 3920 nM to reach half-maximal inhibition (IC50).

For the molecule `CN(Cc1cc2c(=O)c(C(=O)NCc3ccc(Cl)cc3)cn(C3CC3)c2o1)C[C@@H](O)c1ccco1`, the IC50 (commonly the concentration that inhibits the measured activity by half) in data set [1] was 420 nM; with Human betaherpesvirus 5, 1200 nM.

Take `CN(Cc1cc2c(=O)c(C(=O)NCc3ccc(Cl)cc3)cn(C)c2o1)C[C@@H](O)c1ccccn1`: the IC50 in data set [2] is 350 nM; in data set [3], 100 nM; in the data set with Human alphaherpesvirus 1, 5.4 µM; with Human alphaherpesvirus 3, 90 nM; in [1] it was 220 nM; in data set [4] it was over 20 µM. For the same molecule, the figures for the IC50 (with Human betaherpesvirus 5; in [5]; in data set [7]) were 170 nM, over 20 µM and over 20 µM, respectively. Further, in [6], the CC50 (usually the concentration that lowers cell viability or growth by half) at 72 h is over 100 µM.

On to `Nc1nc2c(ncn2COCCO)c(=O)[nH]1` [ACYCLOVIR], for which the concentration for half-maximal inhibition (IC50) in the data set on Human betaherpesvirus 5 was over 20000 nM. Also, the CC50 at 72 h in data set [6] is over 100 µM.

As for `Nc1nc(O)c2ncn(COC(CO)CO)c2n1` [GANCICLOVIR], the 50% cytotoxic concentration (CC50) at 72 h in data set [6] is over 100 µM.

As for `Cc1ccc(CNC(=O)c2cn(C)c3oc(CN(C)C[C@@H](O)c4ccco4)cc3c2=O)cc1`, the half-maximal inhibitory concentration (IC50) in data set [1] is 3140 nM.

In turn, `CN(Cc1cc2c(=O)c(C(=O)NCc3ccc(F)cc3)cn(C)c2o1)C[C@@H](O)c1ccco1` came in with an IC50 in data set [1] of 610 nM.

Turning to `O=C(O)P(=O)(O)O` [FOSCARNET], the IC50 in [5] is under 0.28 µM.

For the molecule `CN(Cc1cc2c(=O)c(C(=O)NCc3ccc(Cl)cc3)cn(C)c2o1)C[C@@H](O)c1ccco1`, the 50% inhibitory concentration (IC50) in data set [2] was found to be 220 nM; in data set [3], 78 nM; with Human alphaherpesvirus 1, 4.3 µM; in the data set with Human alphaherpesvirus 3 it was 20 nM; in the data set on Human gammaherpesvirus 4 it was 400 nM; in data set [1], 76 nM. Further, the IC50 is over 20 µM in data set [4], 26 nM with Human betaherpesvirus 5, over 20 µM in data set [5] and over 20 µM in [7]. The values for the bioavailability in [8] and in data set [9] were 67% and 76%, respectively. Besides, in [10], the solubility – broadly, how much of the substance goes into solution per volume – is 60 µM (≈ 28.2 µg/mL). In addition, the cytotoxic concentration (CC50) at 72 h in [6] is over 100 µM.

In data set [1], `CN(Cc1cc2c(=O)c(C(=O)NCc3ccccc3)cn(C)c2o1)C[C@@H](O)c1ccco1` gave an IC50 of 11400 nM.

`CN(Cc1cc2c(=O)c(C(=O)NCc3ccc(Cl)cc3)cn(-c3ccccn3)c2o1)C[C@@H](O)c1ccco1`: the values for the IC50 (in data set [1]; in the data set with Human betaherpesvirus 5) were 140 nM and 50 nM, respectively.

With `CCn1cc(C(=O)NCc2ccc(Cl)cc2)c(=O)c2cc(CN(C)C[C@@H](O)c3ccco3)oc21`, the results for the IC50 (in data set [1]; in the data set on Human betaherpesvirus 5) were 510 nM and 700 nM, respectively.

Consider `CN(Cc1cc2c(=O)c(C(=O)NCc3ccc(Cl)cc3)cn(-c3ccccc3)c2o1)C[C@@H](O)c1ccco1`, for which, in data set [1], the half-inhibitory concentration (IC50) came out at 830 nM.

For `CN(Cc1cc2c(=O)c(C(=O)NCc3ccc(F)c(F)c3)cn(C)c2o1)C[C@@H](O)c1ccco1`, in data set [1], the IC50 came out at 1020 nM.

The molecule `CN(Cc1cc2c(=O)c(C(=O)NCc3ccc(C(F)(F)F)cc3)cn(C)c2o1)C[C@@H](O)c1ccco1` returned a concentration for half-maximal inhibition (IC50) in [1] of 6450 nM.

In the case of `CN(Cc1cc2c(=O)c(C(=O)NCc3ccc(Cl)cc3)cn(C)c2s1)C[C@@H](O)c1ccccn1`, the concentration for half-maximal inhibition (IC50) in the data set with Human gammaherpesvirus 4 was found to be 200 nM.

Molecule `CN(Cc1cc2c(=O)c(C(=O)NCc3ccc(Br)cc3)cn(C)c2o1)C[C@@H](O)c1ccco1` registered an IC50 in [1] of 340 nM.

`CCCn1cc(C(=O)NCc2ccc(Cl)cc2)c(=O)c2cc(CN(C)C[C@@H](O)c3ccco3)oc21` returned a concentration for half-maximal inhibition (IC50) in data set [1] of 1120 nM.

As to `CN(Cc1cc2c(=O)c(C(=O)NCc3ccc(Cl)cc3)cn(C)c2o1)C[C@@H](O)c1cnccn1`, the half-inhibitory concentration (IC50) in data set [1] came out at 220 nM; in the data set with Human betaherpesvirus 5, 28 nM.
